Measurements reported in PMC6978834 (ACS Central Science, 2019).

Key:
[1] = test system: P. falciparum NF54 synchronized asexual parasites; experiment: Stage-specificity during the asexual cell cycle; assay type: cell-based, Plasmodium falciparum; conditions: 6 h; data not shown
Outline: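 NF54 synchronized to 0–3 hpi by gelatin flotation, then 5% D-sorbitol 3 h later. Plated at 2% hematocrit, 0.5% starting parasitemia. 6 h exposure at 1×, 3× or 10× IC50 starting at 0, 6, 12, 18, 24, 30, 36 or 42 hpi, then cells washed in RPMI and recultured. Giemsa-smear parasitemia at 72 h post-synchronization; survival relative to DMSO. Three independent experiments, one well each; unpaired t test versus DMSO.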

P. falciparum NF54 = assay type: cell-based; conditions: Plasmodium falciparum, NF54, read-out: IC50 P. falciparum proliferation
Outline: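 Asynchronous asexual P. falciparum NF54 cultures grown by a standard protocol. Proliferation IC50 determined with DHA as positive and DMSO as negative control. Values are mean IC50 ± SD of at least two independent experiments run in triplicate.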

| SMILES | activity on the ring stages [1] | IC50 (P. falciparum NF54) [nM] |
| --- | --- | --- |
| Clc1ccc2c(N3CCN(CCCN4CCN(c5ccnc6cc(Cl)ccc56)CC4)CC3)ccnc2c1 [piperaquine] | not active |  |
| C[C@H]1[C@@H](O)O[C@@H]2O[C@@]3(C)CC[C@H]4[C@H](C)CC[C@@H]1[C@@]24OO3 [dihydroartemisinin (DHA), dihydroartemisinin] |  | 5 ± 1 |
